How the values were obtained:
[1] = melting temperature; fluorescence melt of hairpins on a sequencing array, two-state fit, raised by 9.35 °C to match UV melts; details: sodium 0.088 M
In short: (§1)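 In 50 mM Na-HEPES pH 8.0 containing 25 mM NaCl, hairpins from the library on a sequenced MiSeq flow cell were imaged for Cy3 fluorescence at 2.5 °C steps up to 60 °C, with Cy3 and quencher oligos annealed. After normalisation to pre-quench Cy3 and to control constructs, two-state fits with bootstrapping gave melting temperature and folding enthalpy. Four replicates were combined by inverse-variance weighting, and fitted temperatures were shifted up by 9.35 °C to match UV melts.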

[2] = folding enthalpy; higher = less favourable; fluorescence melt of hairpins on a sequencing array, two-state fit; details: sodium 0.088 M
In short: as §1

Sequence	Tm [1]	folding enthalpy [2]
GTGTTCGAAAGAAAGCAC ((((((....)))..)))	27.5 °C	-12.8 kcal/mol
GTATATCGAAAGATTTAC (((.(((....))).)))	36.4 °C	-21.8 kcal/mol
GCGGGCTCGAAAGAGCGC (((..(((....))))))	55 °C	-10.2 kcal/mol
GATCGACAGTCGATC ((((((...))))))	49.8 °C	-40.4 kcal/mol
GAGCAGGGAAACTTGCTC (((((.(....).)))))	49 °C	-32.1 kcal/mol
GGCCGCCGAAAGGCTGCC (((.(((....))).)))	65.5 °C	-30.7 kcal/mol
GATCCCGGCGGGGATC ((((((....))))))	61.3 °C	-47.7 kcal/mol
GCGTAGGGAAACCTACAC (.(((((....))))).)	40.8 °C	-14.5 kcal/mol
GTCCCGGGAAACCGGGGC (.(((((....))))).)	64.3 °C	-19 kcal/mol
GACTGCACGAAAGTGGTC (((..(((....))))))	35.3 °C	-13.9 kcal/mol
GGGTCGGGAAACCGGCCC (((.(((....))).)))	67.1 °C	-36.3 kcal/mol
GGTTCACCGAAAGGTACC (((..(((....))))))	32.2 °C	-11.9 kcal/mol
GCATAAGGAAACTTGTGC (((.(((....))).)))	45.1 °C	-25.8 kcal/mol
GAACGCGAAAGCGTTTC ((((((....))).)))	57.7 °C	-10.7 kcal/mol
GGTGTGGGAAACCATGCC ((..(((....)))..))	45.5 °C	-30.7 kcal/mol
GCCTTTGGAAACAAAGGC (((((((....)))))))	66.7 °C	-38.4 kcal/mol
GGCGTAGCGAAAGCTGCC (((..(((....))))))	55.3 °C	-21.9 kcal/mol
GTCCAACGAAAGTTGAC (((.(((....))))))	45 °C	-14.7 kcal/mol
GTGGCTGGAAACGGTCAC (((.(.(....).).)))	44.5 °C	-30.7 kcal/mol
GCCGACGGAAACGTTGGC (((.(((....))).)))	63.9 °C	-45.5 kcal/mol
GATCCTTTCCAGGATC ((((((....))))))	51.7 °C	-46.1 kcal/mol
GATCGACGACTCGATC ((((((....))))))	48.7 °C	-36.3 kcal/mol
GTTTTGCGAAAGCATAAC (((.(((....))).)))	45.3 °C	-25.4 kcal/mol

Sequence	Tm [1]	folding enthalpy [2]
GAATCCGAAAGGAAATTC ((((((....)))..)))	29.1 °C	-15.5 kcal/mol
GCTGTGACGAAAGTCAGC (((..(((....))))))	47 °C	-15.1 kcal/mol
GTATGTCGAAAGACGTAC (((.(((....))).)))	52.8 °C	-24.8 kcal/mol
GGGGCTGGAAACGGCCCC (((((.(....).)))))	66.8 °C	-40.7 kcal/mol
GCCGCCGAAAGGCCAGGC ((((((....)))..)))	56.1 °C	-20.4 kcal/mol
GTTCCGCGAAAGCGAAC (((.(((....))))))	50.8 °C	-14.7 kcal/mol
GTGCTAGAAATAGCAC ((((((....))))))	56.5 °C	-40.3 kcal/mol
GCTTCTGGAAACGGAAGC (((((.(....).)))))	51.6 °C	-46.4 kcal/mol
GGTATACGAAAGTAGACC (((.(((....))).)))	52.1 °C	-50.9 kcal/mol
GCAATGCGAAAGCGTGGC ((.(.((....)).).))	56.6 °C	-33.7 kcal/mol
GGTATCGAAAGATACACC ((((((....)))..)))	42.9 °C	-11.8 kcal/mol
GTGACAACGAAAGTTCAC (((..(((....))))))	34.8 °C	-11.1 kcal/mol
GCTCAGCGAAAGCTTGGC ((..(((....)))..))	39.7 °C	-18.8 kcal/mol
GTACCCCCGAAAGGGTAC (((..(((....))))))	52.3 °C	-25.7 kcal/mol
GAGACAGGAAACCGTCTC (((((.(....).)))))	46.3 °C	-29.2 kcal/mol
GAAGCAGGAAACTGTTTC (((.(((....))).)))	38.8 °C	-26.7 kcal/mol
GGGTCTGGAAACAAACCC ((((.((....)).))))	37.9 °C	-31.6 kcal/mol
GTACGCGAAAGCGCGTAC ((((((....)))..)))	62.5 °C	-25.7 kcal/mol
GTCACCGAAAGGTCCGAC ((((((....)))..)))	31.1 °C	-11.2 kcal/mol
GCGGCGTCGAAAGACCGC (((..(((....))))))	54.6 °C	-27.5 kcal/mol
GTTACCGAAAGGTATAAC ((((((....)))..)))	31.1 °C	-11.7 kcal/mol
GAATGGGGAAACCCATTC (((((((....)))))))	57.6 °C	-33.7 kcal/mol
GTGTGTGGAAACACGCAC (((.(((....))).)))	58.7 °C	-40 kcal/mol

Sequence	Tm [1]	folding enthalpy [2]
GCGAATCGAAAGATCCGC (((.(((....))).)))	52.3 °C	-47 kcal/mol
GTCCTACGAAAGTACGAC (((.(((....))).)))	35.2 °C	-24.9 kcal/mol
GATCCAACTTGGATC ((((((...))))))	51.2 °C	-29 kcal/mol
GGCGACGGAAACGTTGCC (((.(((....))).)))	65 °C	-48.8 kcal/mol
GTGCGCGAAAGCGAGCAC ((((((....)))..)))	57.7 °C	-25.5 kcal/mol
GGTTGGGGAAACCCAGTC (..((((....))))..)	30.4 °C	-8.72 kcal/mol
GGGCGTACGAAAGTACCC (((..(((....))))))	50.2 °C	-17.4 kcal/mol
GCCTACGGAAACATAGGC (((((.(....).)))))	40.3 °C	-28.9 kcal/mol
GGAGTGGGAAACCACCCC ((.((((....)))).))	47.1 °C	-21.5 kcal/mol
GATCCTCGTCAGGATC ((((((....))))))	50.8 °C	-25.1 kcal/mol
GCAGCCGGAAACGACTGC ((((.((....)).))))	56.6 °C	-43.5 kcal/mol
GAATAGGCGAAAGCCTTC (((..(((....))))))	29.1 °C	-8.6 kcal/mol
GCCCACGGAAACGCAGGC (((..((....))..)))	39.6 °C	-17.8 kcal/mol
GGCCAGCGAAAGCTCGCC (((.(((....))).)))	53.4 °C	-38.9 kcal/mol
GTTGGCGGAAACGTCAAC ((((.((....)).))))	56.8 °C	-36.7 kcal/mol
GGCCACGAAAGTGCGGCC ((((((....)))..)))	55.6 °C	-39.6 kcal/mol
GATCGACGCTTCGATC ((((((....))))))	53.3 °C	-40.6 kcal/mol
GGTCATGGAAACGTGACC (((((.(....).)))))	53.6 °C	-52.9 kcal/mol
GTTCACGAAAGTGTTAAC ((((((....)))..)))	28 °C	-12.2 kcal/mol
GCGAGCGAAAGCTCCCGC ((((((....)))..)))	42.4 °C	-11.6 kcal/mol
GCGGTCGCGAAAGCGCGC (((..(((....))))))	59.7 °C	-16.1 kcal/mol
CGTTACGGAAACGTACG (((.(((....))))))	45.4 °C	-26.3 kcal/mol
